bCat KO growth: beta-catenin-lacking colon tumor cell growth suppression; actives 1.5% (n = 140,000); viability, % at 10 µM; HCT116 beta-catenin knockout viability, CellTiter-Glo, 60 h; hits give low values; AID 818;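 active = viability at or under a set limit, the compound median less 4 SD, cut at about 6% in these data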
HUVEC prolif 384: blocks proliferation of human endothelial cells; HUVEC proliferation, CellTiter-Glo luminescence, 72 h; hits give low values; viability, % at 10 µM (by protocol); actives 1.1% (n = 86,000);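 active = viability at or below 30%; inactive = viability above 30%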
H69AR growth 86K: growth inhibitors of human H69AR lung tumor cells; actives 6% (n = 85,000); H69AR lung tumor viability, ATP luminescence, 72 h; hits give low values; viability, % at 10 µM; AID 598;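 active = viability at or below 40%; inactive = viability above 40%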;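 note: multidrug resistant small cell line overexpressing MRP-1 efflux transporter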
PTEN del growth: PTEN-deleted cell growth suppression; HCT116 PTEN-null viability, CellTiter-Glo, 60 h; hits give low values; actives 1.2% (n = 140,000); viability, % at 10 µM; AID 827;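 active = viability at or below a set limit, 4 SD under the median of all tested compounds, cut at about 3.7% in these data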;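 note: PTEN knockout HCT116 line with beta catenin targeted HCT116 as companion control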
Fibroblast inh: blocks proliferation of human lung fibroblasts; LL 47 human lung fibroblast viability, ATP luminescence; hits give low values; viability, % at 10 µM; actives 1.1% (n = 85,000);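 active = viability at or below 50% in the single dose screen; inactive = viability above 50%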;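 note: compound exposure lasted 72 h before the ATP readout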
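Assay system: human lung fibroblast line LL 47, low passage. Input: 1,150 fibroblasts seeded per well. Times: overnight cell rest, 72 h compound treatment at 37 °C. Evaluation: % viability of median cell-only signal. Technique: luminescent ATP detection, CellTiter-Glo. Control set: cell-only wells, no compound.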
Of the large screens only hits and unclear results are named; the others gave an inactive call. Only a selection was taken, and hits are over-represented in it overall.

CN(C)C(=S)SCC(=O)Nc1ccc(Cl)cc1Cl	none (no result: HUVEC prolif 384, H69AR growth 86K, Fibroblast inh)
O=C1SC(SC(=Nc2ccccc2)Nc2ccccc2)C(=O)N1c1ccccc1 (configuration not stated)	none (no result: HUVEC prolif 384, H69AR growth 86K, Fibroblast inh)
CC(=O)c1c(C)[nH]c(C(=O)CSc2nc3ccccc3c(=O)n2CCCN2CCOCC2)c1C	none
CCC(=O)c1ccc(OCC(=O)Nc2nn3cnnc3s2)cc1	none
COc1cc(C(=O)Nc2cccc3cccnc23)cc(OC)c1OC	none
CCOC(=O)Cc1csc(NC(=O)c2cccs2)n1	none
CCOC(=O)/C=C/S(=O)(=O)c1ccc(NC(C)=O)cc1	H69AR growth 86K -0.2, Fibroblast inh 14
CC(C)N(C(=O)CSc1nn2c(=O)c(C(C)(C)C)nnc2s1)c1ccccc1	H69AR growth 86K 14 (no result: Fibroblast inh)
Cc1nn(-c2ccccc2)c(C)c1C(=O)OCC(=O)N1c2ccccc2NC(=O)C1(C)C	H69AR growth 86K 17
CCc1cc2cc3c(cc2nc1SCC(=O)N1CCN(C(=O)c2ccco2)CC1)OCO3	none
COc1cc(C2C(C#N)=C(N)Oc3c2c(-c2ccccc2)nn3-c2ccccc2)cc(OC)c1OC (configuration not stated)	none (no result: HUVEC prolif 384, H69AR growth 86K, Fibroblast inh)
Cc1cc(C)c2nc(SCC#N)cc(C)c2c1	H69AR growth 86K 24
Cc1cccc(C(=O)NNC(=O)CN2C(=O)c3ccccc3C2=O)c1	none (no result: HUVEC prolif 384, H69AR growth 86K, Fibroblast inh)
COc1ccc(C(=O)Cn2c(C(=O)/C=C/c3ccccc3)nc3ccccc32)cc1	bCat KO growth 2.4, PTEN del growth 3.7 (no result: HUVEC prolif 384, H69AR growth 86K, Fibroblast inh)
COc1ccc2c(c1)c(=O)oc1cc(OCC(=O)NC3CC3)ccc12	bCat KO growth 3.8, H69AR growth 86K 36
C/C(Cl)=C/Cn1c(SCC(C)C)nc2c1c(=O)[nH]c(=O)n2C	H69AR growth 86K 35.3 (no result: bCat KO growth, PTEN del growth)
CC(=O)c1cnc(N(C)C)s1	none
Cc1ccc2c(c1)c1c3n2CCN(C(=O)Cn2c(-c4ccccc4)noc2=O)C3CCC1 (configuration not stated)	none
O=C(NCc1ccccn1)c1cccc(NS(=O)(=O)c2ccccc2F)c1	none (no result: HUVEC prolif 384, H69AR growth 86K, Fibroblast inh)
CCC1=NN=C(c2ccc(F)cc2)C(c2c[nH]c3ccccc23)N1O (configuration not stated)	none
CCCCN(C)C(=O)C1CCC(=O)N(c2cc(OC)c(OC)c(OC)c2)C1c1ccc(OC)cc1 (configuration not stated)	bCat KO growth 0.9, PTEN del growth 0.7
Cc1ccc2cc(CN(CCN3CCCC3)C(=O)Nc3ccc(F)cc3)c(=O)[nH]c2c1C	H69AR growth 86K 37.7
CCOC(=O)C1(Nc2nccs2)Sc2ccccc2NC1=O (configuration not stated)	H69AR growth 86K 16
Cc1ccccc1-c1nnc2s/c(=C\c3ccc(N(C)C)cc3)c(=O)n12	none (no result: bCat KO growth, PTEN del growth)
COc1ccc(Oc2ccc(/C=C/C(=O)c3cccc(OC)c3)cc2[N+](=O)[O-])cc1	bCat KO growth 2.0, PTEN del growth 1.9 (no result: HUVEC prolif 384, H69AR growth 86K, Fibroblast inh)
COC(=O)NC(=C(Cl)Cl)S(=O)(=O)c1ccccc1	bCat KO growth 2.6, H69AR growth 86K 1.1, PTEN del growth 1.9, Fibroblast inh 34
Cc1ccc(NC(=O)CCNS(=O)(=O)c2cc(Br)cnc2N)cc1Cl	none (no result: HUVEC prolif 384, H69AR growth 86K, Fibroblast inh)
N#C/C(=C/c1ccc(-c2ccc(S(N)(=O)=O)cc2)o1)C(=O)Nc1ccccc1	none (no result: HUVEC prolif 384, H69AR growth 86K, Fibroblast inh)
CCCCOc1ccccc1NC(=O)C=C(C)C	none
CC(=O)NC1=C(NC2CCS(=O)(=O)C2)C(=O)c2ccccc2C1=O (configuration not stated)	none (no result: HUVEC prolif 384, H69AR growth 86K, Fibroblast inh)
CC1CCN(c2ccc(N3C(=O)C4CCCCC4C3=O)cc2[N+](=O)[O-])CC1 (configuration not stated)	none (no result: HUVEC prolif 384, H69AR growth 86K, Fibroblast inh)
CCOc1ccccc1OCCCNCc1ccco1	none (no result: HUVEC prolif 384, H69AR growth 86K, Fibroblast inh)
COc1cccc(C2=CC(c3ccccc3)n3nnnc3N2)c1 (configuration not stated)	none (no result: HUVEC prolif 384, H69AR growth 86K, Fibroblast inh)
Cc1ccc(-c2nnc(SCC(=O)Nc3ccccc3N3CCOCC3)o2)cc1	none
O=C(C1CCN(S(=O)(=O)c2ccccc2)CC1)N1CCOCC1	none
COc1ccc(NC(=O)CCc2ccccc2)cc1NC(=O)c1ccco1	H69AR growth 86K 36
COC(=O)c1c(NC(=O)c2ccccc2)sc2c1CC(C)(C)OC2	H69AR growth 86K 36
O=C(CN1CCCN(S(=O)(=O)c2ccc(Br)cc2)CC1)Nc1ccc2c(c1)OCO2	H69AR growth 86K 12
O=C(COC(=O)C1CCN(S(=O)(=O)c2ccccc2)CC1)NC(=O)c1ccc(OC(F)F)cc1	none (no result: HUVEC prolif 384, H69AR growth 86K, Fibroblast inh)
O=c1c(F)cn(C2CCCO2)c(=O)n1Cc1c(Cl)cccc1Cl (configuration not stated)	H69AR growth 86K 28.3
CC(C)Cn1c(=O)c(C(=O)Nc2ccccc2S(N)(=O)=O)c(O)c2ccccc21	none (no result: HUVEC prolif 384, H69AR growth 86K, Fibroblast inh)
COc1ccc(O[C@H]2C=C[C@@H](c3ccccc3)O[C@@H]2COC(=O)CC/C(C)=N/OC[C@@H](O)[C@H]2O[C@@H]3OC(C)(C)O[C@@H]3[C@H]2O)cc1	none (no result: HUVEC prolif 384, H69AR growth 86K, Fibroblast inh)
COC(=O)CSc1nc2cc(C)ccc2cc1C#N	none (no result: Fibroblast inh)
CN1CCN(c2ccc(NC(=O)c3cccc(OCc4ccccc4)c3)cc2)CC1	bCat KO growth 2.6, HUVEC prolif 384 3.5, H69AR growth 86K 32
COC(=O)c1c(NC(=O)c2nc3ccccc3s2)sc2c1CCN(C(C)=O)C2	HUVEC prolif 384 4.2, Fibroblast inh 3.4
COc1ccc(-c2noc(CSc3nnc(Cc4ccccc4)n3-c3ccc(Cl)cc3)n2)cc1	H69AR growth 86K 12.8
Cc1[nH]c2ccccc2c1SCCN	H69AR growth 86K 34.6 (no result: bCat KO growth, PTEN del growth)
CC(=O)N1CCc2c(sc(NC(=O)c3ccc4c(c3)OCCO4)c2C#N)C1	H69AR growth 86K 24.4
O=c1[nH][nH]c(-c2ccccc2O)c1C(C[N+](=O)[O-])c1ccc(Cl)cc1Cl (configuration not stated)	none (no result: HUVEC prolif 384, H69AR growth 86K, Fibroblast inh)
CCOC(=O)N1CCC(NC(=O)c2cc(C)c3c(C)nn(-c4ccccc4)c3n2)CC1	H69AR growth 86K 22
CCCCOC(=O)CSc1n[nH]c(=O)[nH]c1=O	none
C=CCOc1ccc2c(c1)C(=NO)c1cc(OCC=C)ccc1-2	H69AR growth 86K 33.6
COc1ccc(C(=S)Nc2ccc(C)cc2)cc1	none (no result: HUVEC prolif 384, H69AR growth 86K, Fibroblast inh)
COc1ccc(/C(N)=N/OC(=O)c2ccc(C)c([N+](=O)[O-])c2)cc1OC	H69AR growth 86K 24
O=C(NCc1ccccc1)C(=O)NCC1COc2ccccc2O1 (configuration not stated)	H69AR growth 86K 29
CN1CCN(CC(=O)N2CCn3c4c(c5cc(C6CCCCC6)ccc53)CCCC42)CC1 (configuration not stated)	bCat KO growth 1.3, HUVEC prolif 384 2.7, H69AR growth 86K 1.1, PTEN del growth 1.6, Fibroblast inh 1.9
O=Cc1ccccc1OCCOc1ccccc1C=O	H69AR growth 86K 23.2
CC1(C)Cc2c(C#N)c(SCc3ccccc3)nc(N3CCOCC3)c2CO1	none
CC[n+]1cc(-c2ccccc2)nc(N2CCOCC2)n1	HUVEC prolif 384 27.4
NC(=O)c1cc2cc(Cl)ccc2oc1=Nc1cccc(C(F)(F)F)c1	none (no result: HUVEC prolif 384, H69AR growth 86K, Fibroblast inh)
Oc1[nH]c2ccccc2c1C=Nc1ccc2c(c1)OCO2	none (no result: HUVEC prolif 384, H69AR growth 86K, Fibroblast inh)
CC1=NN(c2ccccc2)C(=O)/C1=C/C=C/c1ccccc1	bCat KO growth 3.4, PTEN del growth 3.2 (no result: HUVEC prolif 384, H69AR growth 86K, Fibroblast inh)
CCOC(=O)C1CCN(CC(=O)Nc2c(C(=O)OC)[nH]c3ccccc23)CC1	H69AR growth 86K 1.9
COc1ccc(C(=O)CSc2nnc(CN3CCCCC3)n2-c2ccc(Cl)cc2)cc1OC	none (no result: HUVEC prolif 384, H69AR growth 86K, Fibroblast inh)
O=C(Nc1ccccc1Br)C1CCN(C(=O)Cc2ccccc2)CC1	none (no result: HUVEC prolif 384, H69AR growth 86K, Fibroblast inh)

Bioassay records from PubChem BioAssay.
